How the values were obtained:
[1] = BJ cell cytotoxicity counter screen; format: cell-based; details: human, BJ cells (normal human foreskin fibroblast cell line)
[2] = system: HT29 colorectal carcinoma cell line; experiment: quantitative high-throughput screening, HT29 cell growth inhibition; format: cell-based; details: HT29 cells, vs SSA (1)
[3] = system: PC3 prostate cancer cell line; experiment: quantitative high-throughput screening, PC3 cell growth inhibition; format: cell-based; details: PC3 cells, vs SSA (1)
[4] = system: MDA-MB-231 breast cancer cell line; experiment: quantitative high-throughput screening, MDA-MB-231 cell growth inhibition; format: cell-based; details: MDA-MB-231 cells, vs SSA (1)
[5] = computed physicochemical properties; details: LipE = pCC50 (HT29) – logD (at pH 7.4)
How it was run: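 Lipophilic efficiency: CC50 taken from whole-cell HT29 growth-inhibition screening, not an enzymatic target-based assay. The value is converted to pCC50, and logD at pH 7.4 is subtracted from it.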

[6] = system: human colon tumor xenograft; details: human colon tumor xenograft model; cited from earlier work

| Compound | EC50 [1] [µM] | other results |
| --- | --- | --- |
| CC1=C(CC(=O)NCc2ccccc2)c2cc(F)ccc2/C1=C\c1ccc([S+](C)[O-])cc1 (centres unmarked) [Compound 79] | > 7.57 | – |
| CSc1ccc(/C=C2/C(C)=C(CC(=O)N3CCC[C@H]3CN3CCCC3)c3cc(F)ccc32)cc1 [Compound 43] | > 7.57 | – |
| CSc1ccc(/C=C2/C(C)=C(CC(=O)NCc3ccccc3)c3cc(F)ccc32)cc1 [Compound 72] | – | reduction of activity compared to lead compound 1, HT29 [2]: 4 fold; reduction of activity compared to lead compound 1, PC3 [3]: 4 fold; reduction of activity compared to lead compound 1, MDA-MB-231 [4]: 1.5 fold |
| CC1=C(CC(=O)N2CCN(c3ccncc3)CC2)c2cc(F)ccc2/C1=C\c1nc2ccccc2s1 [Compound 63] | > 7.57 | – |
| CSc1ccc(/C=C2/C(C)=C(CC(=O)NCCC3CCCN3C)c3cc(F)ccc32)cc1 (centres unmarked) [Compound 41] | – | LipE [5]: > 3 |
| CSc1ccc(/C=C2/C(C)=C(CC(=O)N3CCN(c4ccncc4)CC3)c3cc(F)ccc32)cc1 [Compound 46] | > 7.57 | – |
| CCN(CC)CCCNC(=O)CC1=C(C)/C(=C/c2ccc(SC)cc2)c2ccc(F)cc21 [Compound 4] | > 7.57 | – |
| CC1=C(CC(=O)N2CCN(CCCN(C)C)CC2)c2cc(F)ccc2/C1=C\c1nc2ccccc2s1 [Compound 62] | > 7.57 | LipE [5]: > 3 |
| CSc1ccc(/C=C2/C(C)=C(CC(=O)NCCCN(C)C)c3cc(F)ccc32)cc1 [Compound 2] | – | reduction of activity compared to lead compound 1, HT29 [2]: 4 fold; reduction of activity compared to lead compound 1, PC3 [3]: 2 fold; reduction of activity compared to lead compound 1, MDA-MB-231 [4]: 2 fold |
| CSc1ccc(/C=C2/C(C)=C(CC(=O)NCCN(C)C)c3cc(F)ccc32)cc1 [Compound 1, sulindac sulfide amide] | – | LipE [5]: 1.78; in vivo antitumor activity [6]: comparable to sulindac |
| CSc1ccc(/C=C2/C(C)=C(CC(=O)N3CCCN(C)CC3)c3cc(F)ccc32)cc1 [Compound 50] | > 7.57 | – |
| COc1cc(/C=C2/C(C)=C(CC(=O)N3CCN(c4ccncc4)CC3)c3cc(F)ccc32)cc(OC)c1OC [Compound 59] | > 7.57 | – |
| CC1=C(CC(=O)N(C)CCN(C)C)c2cc(F)ccc2/C1=C\c1nc2ccccc2s1 [Compound 35] | > 7.57 | – |
| CC1=C(CC(=O)NCCCN(C)C)c2cc(F)ccc2/C1=C\c1nc2ccccc2s1 [Compound 33] | > 7.57 | – |
| CSc1ccc(/C=C2/C(C)=C(CC(=O)N3CCN(CCN(C)C)CC3)c3cc(F)ccc32)cc1 [Compound 45] | > 7.57 | – |
| COc1cc(/C=C2/C(C)=C(CC(=O)N(C)CCN(C)C(=O)[C@@H](N)C(C)C)c3cc(F)ccc32)cc(OC)c1OC [Compound 89] | > 7.57 | – |
| CSc1ccc(/C=C2/C(C)=C(CC(=O)N3CCN(CCCN(C)C)CC3)c3cc(F)ccc32)cc1 [Compound 44] | > 7.57 | – |
| CSc1ccc(/C=C2/C(C)=C(CC(=O)N(C)CCN(C)C)c3cc(F)ccc32)cc1 [Compound 5] | > 7.57 | – |
| CC1=C(CC(=O)NCCN2CCCC2)c2cc(F)ccc2/C1=C\c1nc2ccccc2s1 [Compound 61] | > 7.57 | LipE [5]: > 3 |

— publication PMC6022754 (Bioorganic & medicinal chemistry letters, 2017)
